Reference: ChEMBL document CHEMBL5338764, “Prodrug Strategies for the Development of β-l-5-((E)-2-Bromovinyl)-1-((2S,4S)-2-(hydroxymethyl)-1,3-(dioxolane-4-yl))uracil (l-BHDU) against Varicella Zoster Virus (VZV)” (J Med Chem, 2023)

Assays:
Human alphaherpesvirus 3 [1] = test: Antiviral activity against VZV infected HFF cells assessed as reduction in viral replication; type: functional, organism-based; details: Human alphaherpesvirus 3, HFF
HFF = test: Cytotoxicity against HFF cells assessed as cell growth inhibition upto 200 uM; type: toxicity, cell-based; details: human
[2] = Selectivity index, ratio of CC50 for HFF cells to EC50 for VZV infected HFF cells; type: toxicity; details: human, read-out: Selectivity Index
[3] = Selectivity index, ratio of CC50 for human ARPE-19 cells to EC50 for VZV infected human ARPE-19 cells; type: toxicity; details: VZV infected ARPE-19 cells, read-out: Selectivity Index
[4] = Drug concentration in BALB/c mouse plasma at 11.4 mg/kg, po via gavage measured after 20 mins by LC-MS/MS analysis; type: ADME, organism-based
In short: (§1)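 BALB/c mice of both sexes (N = 15 per sex per group) received a single oral gavage dose: 11.4 mg/kg L-BHDU or an equimolar 22.5 mg/kg of the POM prodrug, in Cremophor–DMSO–saline (1:1:8). Three mice per group were bled by cardiac puncture under isoflurane at 20, 40, 60 and 120 min into heparin. Plasma (AZT internal standard, 20 ng/mL) was methanol-precipitated and L-BHDU quantified by LC-MS/MS (negative ESI).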

[5] = Drug concentration in BALB/c mouse plasma at 11.4 mg/kg, po via gavage measured after 40 mins by LC-MS/MS analysis; type: ADME, organism-based; in short: as §1
[6] = Drug concentration in BALB/c mouse plasma at 11.4 mg/kg, po via gavage measured after 60 mins by LC-MS/MS analysis; type: ADME, organism-based; in short: as §1
Human alphaherpesvirus 3 [7] = test: Antiviral activity against VZV expressing ORF57-TS mutant infected human ARPE-19 cells assessed as reduction in viral replication treated for 72 hrs by bioluminescence imaging analysis; type: functional, organism-based; details: Human alphaherpesvirus 3, ARPE-19, 72 h
[8] = Stability of compound in gastric juice; type: ADME; details: simulated gi fluid
[9] = Stability of compound in intestinal juice; type: ADME; details: simulated gi fluid
[10] = Prodrug conversion in mouse liver homogenate assessed as concentration of L-BHDU formation at 0.3 ug/ml measured immediately by LC-MS/MS analysis; type: ADME, tissue-based; details: dose 0.3 µg/ml
In short: (§2)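 Liver homogenate from untreated BALB/c mice was spiked with prodrug at 0.3 μg/mL, with azidothymidine internal standard at 20 ng/mL final, and incubated at 37 °C. Reactions were stopped with 2 volumes of methanol at 0, 2, 4, 10, 30 and 60 min. Supernatants were dried and reconstituted in 50% methanol. Prodrug, L-BHDU and L-BHDU-MP were quantified by LC-MS/MS against calibration curves.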

[11] = Prodrug conversion in mouse liver homogenate assessed as concentration of L-BHDU formation at 0.3 ug/ml measured after 2 mins by LC-MS/MS analysis; type: ADME, tissue-based; details: dose 0.3 µg/ml; in short: as §2
[12] = Prodrug conversion in mouse liver homogenate assessed as concentration of L-BHDU formation at 0.3 ug/ml measured after 4 mins by LC-MS/MS analysis; type: ADME, tissue-based; details: dose 0.3 µg/ml; in short: as §2
[13] = Prodrug conversion in mouse liver homogenate assessed as concentration of L-BHDU formation at 0.3 ug/ml measured after 10 mins by LC-MS/MS analysis; type: ADME, tissue-based; details: dose 0.3 µg/ml; in short: as §2
[14] = Prodrug conversion in mouse liver homogenate assessed as concentration of L-BHDU formation at 0.3 ug/ml measured after 30 mins by LC-MS/MS analysis; type: ADME, tissue-based; details: 0.5 h, dose 0.3 µg/ml; in short: as §2
[15] = Prodrug conversion in mouse liver homogenate assessed as concentration of L-BHDU formation at 0.3 ug/ml measured after 60 mins by LC-MS/MS analysis; type: ADME, tissue-based; details: in vitro, 1 h; in short: as §2
[16] = Stability in mouse liver homogenate assessed as compound remaining at 0.3 ug/ml measured immediately by LC-MS/MS analysis; type: ADME, tissue-based; details: tissue homogenate, dose 0.3 µg/ml; in short: as §2
[17] = Stability in mouse liver homogenate assessed as compound remaining at 0.3 ug/ml measured after 2 mins by LC-MS/MS analysis; type: ADME, tissue-based; details: tissue homogenate, dose 0.3 µg/ml; in short: as §2
[18] = Stability in mouse liver homogenate assessed as compound remaining at 0.3 ug/ml measured after 4 mins by LC-MS/MS analysis; type: ADME, tissue-based; details: tissue homogenate, dose 0.3 µg/ml; in short: as §2
[19] = Stability in mouse liver homogenate assessed as compound remaining at 0.3 ug/ml measured after 10 mins by LC-MS/MS analysis; type: ADME, tissue-based; details: tissue homogenate, dose 0.3 µg/ml; in short: as §2
[20] = Stability in mouse liver homogenate assessed as compound remaining at 0.3 ug/ml measured after 30 mins by LC-MS/MS analysis; type: ADME, tissue-based; details: tissue homogenate, 0.5 h, dose 0.3 µg/ml; in short: as §2
[21] = Prodrug conversion in BALB/c mouse assessed as concentration of L-BHDU formation at 22.5 mg/kg, po via gavage measured immediately by LC-MS/MS analysis; type: ADME, organism-based; details: in vivo
[22] = Prodrug conversion in BALB/c mouse assessed as concentration of L-BHDU formation at 22.5 mg/kg, po via gavage measured after 20 mins by LC-MS/MS analysis; type: ADME, organism-based; details: in vivo; in short: as §1
[23] = Prodrug conversion in BALB/c mouse assessed as concentration of L-BHDU formation at 22.5 mg/kg, po via gavage measured after 40 mins by LC-MS/MS analysis; type: ADME, organism-based; details: in vivo; in short: as §1
[24] = Prodrug conversion in BALB/c mouse assessed as concentration of L-BHDU formation at 22.5 mg/kg, po via gavage measured after 60 mins by LC-MS/MS analysis; type: ADME, organism-based; details: in vivo, 1 h; in short: as §1
[25] = Prodrug conversion in BALB/c mouse assessed as concentration of L-BHDU formation at 22.5 mg/kg, po via gavage measured after 120 mins by LC-MS/MS analysis; type: ADME, organism-based; details: in vivo, 2 h; in short: as §1
[26] = Prodrug conversion in BALB/c mouse assessed as AUC of L-BHDU at 22.5 mg/kg, po via gavage measured upto 120 mins by LC-MS/MS analysis; type: ADME, organism-based; parameters: time < 120 min, dose 22.5 mg/kg, route po; details: in vivo, 2 h; in short: as §1
[27] = Prodrug conversion in BALB/c mouse assessed as Tmax of L-BHDU at 22.5 mg/kg, po via gavage measured upto 120 mins by LC-MS/MS analysis; type: ADME, organism-based; details: in vivo, 2 h; in short: as §1
[28] = Prodrug conversion in BALB/c mouse assessed as Cmax of L-BHDU at 22.5 mg/kg, po via gavage measured upto 120 mins by LC-MS/MS analysis; type: ADME, organism-based; parameters: dose 22.5 mg/kg, time < 120 min, route po; details: in vivo, 2 h; in short: as §1
Human alphaherpesvirus 3 [29] = test: Antiviral activity against VZV infected human ARPE-19 cells assessed as reduction in viral replication treated for 72 hrs by bioluminescence imaging analysis; type: functional, organism-based; details: Human alphaherpesvirus 3, ARPE-19, 72 h
[30] = Cytotoxicity against human ARPE-19 cells assessed as reduction in cell viability treated for 72 hrs by neutral red assay; type: toxicity, cell-based
In short: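 ARPE-19 cells (DMEM, 10% heat-inactivated FBS, penicillin-streptomycin, amphotericin B; used within 30 passages) seeded 3 d, then exposed 72 h to a concentration range, higher than in antiviral runs, under the same conditions. Viability read by neutral red dye uptake; staurosporine as cell-death control. […] DMSO stocks diluted in DMSO and/or medium.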

[31] = Cytotoxicity against HFF cells assessed as reduction in cell viability; type: toxicity, cell-based; details: human
Human alphaherpesvirus 3 [32] = test: Antiviral activity against VZV expressing ORF57-Luc infected human ARPE-19 cells assessed as reduction in viral replication treated for 72 hrs by bioluminescence imaging analysis; type: functional, organism-based; details: Human alphaherpesvirus 3, ARPE-19, 72 h
Human alphaherpesvirus 3 [33] = test: Antiviral activity against VZV expressing ORF57-TK mutant infected human ARPE-19 cells assessed as reduction in viral replication treated for 72 hrs by bioluminescence imaging analysis; type: functional, organism-based; details: Human alphaherpesvirus 3, ARPE-19, 72 h
Human alphaherpesvirus 3 [34] = test: Antiviral activity against VZV expressing ORF57-TKTS mutant infected human ARPE-19 cells assessed as reduction in viral replication treated for 72 hrs by bioluminescence imaging analysis; type: functional, organism-based; details: Human alphaherpesvirus 3, ARPE-19, 72 h

O=c1[nH]c(=O)n([C@@H]2CO[C@H](CO)O2)cc1/C=C/Br
EC50 (Human alphaherpesvirus 3 [1]): 250 nM | Activity (HFF): Non-Toxic | selectivity ratio [2]: > 909 | selectivity ratio [3]: > 3880 | concentration at 20 min [4]: 5620 ng/mL | concentration at 40 min [5]: 4500 ng/mL | concentration at 1 h [6]: 6180 ng/mL

N[C@H](Cc1ccccc1)C(=O)OC[C@H]1OC[C@@H](n2cc(/C=C/Br)c(=O)[nH]c2=O)O1
selectivity ratio [3]: > 3480

CC(C)C[C@H](N)C(=O)OC[C@H]1OC[C@@H](n2cc(/C=C/Br)c(=O)[nH]c2=O)O1
selectivity ratio [3]: > 2420

NCC(=O)OC[C@H]1OC[C@@H](n2cc(/C=C/Br)c(=O)[nH]c2=O)O1
selectivity ratio [3]: > 2130

CC[C@H](C)[C@H](N)C(=O)OC[C@H]1OC[C@@H](n2cc(/C=C/Br)c(=O)[nH]c2=O)O1
selectivity ratio [3]: > 1520

C[C@@H](N)C(=O)OC[C@H]1OC[C@@H](n2cc(/C=C/Br)c(=O)[nH]c2=O)O1
selectivity ratio [3]: > 2960

NC(=O)CC[C@H](N)C(=O)OC[C@H]1OC[C@@H](n2cc(/C=C/Br)c(=O)[nH]c2=O)O1
selectivity ratio [3]: > 794

CC(C)(C)C(=O)OCOP(=O)(OCOC(=O)C(C)(C)C)OC[C@H]1OC[C@@H](n2cc(/C=C/Br)c(=O)[nH]c2=O)O1
EC50 (Human alphaherpesvirus 3 [7]): 1 nM | selectivity ratio [3]: > 2810 | Stability [8]: Stable | Stability [9]: Stable | Drug metabolism [10]: 0.016 µg/mL | Drug metabolism [11]: 0.055 µg/mL | Drug metabolism [12]: 0.142 µg/mL | Drug metabolism [13]: 0.359 µg/mL | Drug metabolism [14]: 1.385 µg/mL | Drug metabolism [15]: 1.961 µg/mL | Stability [16]: 0.599 µg/mL | Stability [17]: 3.094 µg/mL | Stability [18]: 4.569 µg/mL | Stability [19]: 4.488 µg/mL | Stability [20]: 3.777 µg/mL | Drug metabolism [21]: 0 µg/mL | Drug metabolism [22]: 8.69 µg/mL | Drug metabolism [23]: 14.044 µg/mL | Drug metabolism [24]: 13.543 µg/mL | Drug metabolism [25]: 10.608 µg/mL | AUC [26]: 1680 µg·min/mL | Tmax [27]: 40 min | Cmax [28]: 10600 ng/mL

N[C@@H](Cc1c[nH]c2ccccc12)C(=O)OC[C@H]1OC[C@@H](n2cc(/C=C/Br)c(=O)[nH]c2=O)O1
selectivity ratio [3]: > 1550

O=C(OC[C@H]1OC[C@@H](n2cc(/C=C/Br)c(=O)[nH]c2=O)O1)[C@@H]1CCCN1
selectivity ratio [3]: > 1930

CCCCCCCCCCCCCCCCOCCCOP(=O)(OC[C@H]1OC[C@@H](n2cc(/C=C/Br)c(=O)[nH]c2=O)O1)Oc1ccccc1 (stereo not given in full)
EC50 (Human alphaherpesvirus 3 [29]): 526 nM | CC50 at 72 h [30]: 18500 nM | selectivity ratio [3]: 35

CC(C)[C@H](N)C(=O)OC[C@H]1OC[C@@H](n2cc(/C=C/Br)c(=O)[nH]c2=O)O1
selectivity ratio [3]: > 709

CC(C)(N)C(=O)OC[C@H]1OC[C@@H](n2cc(/C=C/Br)c(=O)[nH]c2=O)O1
selectivity ratio [3]: > 2600

CC(C)[C@@H](N)C(=O)OC[C@H]1OC[C@@H](n2cc(/C=C/Br)c(=O)[nH]c2=O)O1
CC50 [31]: > 200000 nM | selectivity ratio [3]: > 3320

CC(C)C(=O)OCOP(=O)(OCOC(=O)C(C)C)OC[C@H]1OC[C@@H](n2cc(/C=C/Br)c(=O)[nH]c2=O)O1
EC50 (Human alphaherpesvirus 3 [7]): 8 nM | EC50 (Human alphaherpesvirus 3 [29]): 34 nM | CC50 at 72 h [30]: > 100000 nM | selectivity ratio [3]: > 2920 | EC50 (Human alphaherpesvirus 3 [32]): 40 nM | EC50 (Human alphaherpesvirus 3 [33]): > 2000 nM | EC50 (Human alphaherpesvirus 3 [34]): > 2000 nM

N[C@@H](Cc1ccc(O)cc1)C(=O)OC[C@H]1OC[C@@H](n2cc(/C=C/Br)c(=O)[nH]c2=O)O1
selectivity ratio [3]: > 826

CCCCCCCCCCCCCCCCCCOCCOP(=O)(OC[C@H]1OC[C@@H](n2cc(/C=C/Br)c(=O)[nH]c2=O)O1)Oc1ccccc1 (stereo not given in full)
EC50 (Human alphaherpesvirus 3 [7]): 1 nM | EC50 (Human alphaherpesvirus 3 [29]): 100 nM | CC50 at 72 h [30]: 33900 nM | selectivity ratio [3]: 339 | EC50 (Human alphaherpesvirus 3 [32]): 820 nM | EC50 (Human alphaherpesvirus 3 [33]): > 2000 nM | EC50 (Human alphaherpesvirus 3 [34]): > 2000 nM
